SKKanGAS inh: S. pyogenes SKKanGAS growth inhibitors in kanamycin, primary screen, streptokinase expression inhibitor project, SKKanGAS strain, BacTiter-Glo luminescence. 6 h. inhibition, % at 7.5 µM. 1.3% of 300,000 active. AID 1662, 2009;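 active means mean replicate score, as percent of positive control median, at least 50; inconclusive means mean below 50 but one replicate at or above 50; inactive means mean and every replicate below 50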;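 further: strain carries kanamycin resistance gene driven by streptokinase promoter and grows in 40 µg/ml kanamycin; loss of luminescence reflects streptokinase promoter inhibition or plain growth inhibition; 0% = median of DMSO wells and 100% = positive control at its reference dose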
CSC inhib: cancer stem cell viability inhibitors, primary screen, luminescence. cancer stem cell-like cells viability. inhibition, % at 7.5 µM. 1.1% of 300,000 active. AID 2717, 2010; in the data active means inhibition above about 75%; inconclusive means no clear call, values can overlap the other calls; tested in HMLE shEcad cells
Beta cell apopt: inhibitors of cytokine-induced beta cell apoptosis, primary screen, luminescence. INS-1E cytokine-induced death, ATP luminescence, 48 h; percent of positive-control rescue, neutral wells zero. 0.8% of 300,000 active. protection from apoptosis, % (concentration not given with the values);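 active means Every replicate reaches about 75%, or at least half do and their mean reaches it too, limit read from the data; inconclusive means At least half of replicates reach the limit but their mean does not; inactive means Under half of replicates reach the limit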;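 further: 0% = cytokine-treated negative control wells and 100% = positive control rescue; higher means more ATP so stronger rescue from cytokine killing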
Mdm2-MdmX inh: inhibitors of human Mdm2-MdmX association, primary screen, cell-based, luminescence, split luciferase, SaOS-2, uHTS; Protein Mdm4 (Homo sapiens) + E3 ubiquitin-protein ligase Mdm2 (Homo sapiens), …; SaOS-2 split-luciferase Mdm2/MdmX complementation; inhibition, % at 8 µM; 3% of 330,000 active;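 active means inhibition of at least 50% at 8 µM in the primary screen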
Target sequence (O15151 whole entry, looked up): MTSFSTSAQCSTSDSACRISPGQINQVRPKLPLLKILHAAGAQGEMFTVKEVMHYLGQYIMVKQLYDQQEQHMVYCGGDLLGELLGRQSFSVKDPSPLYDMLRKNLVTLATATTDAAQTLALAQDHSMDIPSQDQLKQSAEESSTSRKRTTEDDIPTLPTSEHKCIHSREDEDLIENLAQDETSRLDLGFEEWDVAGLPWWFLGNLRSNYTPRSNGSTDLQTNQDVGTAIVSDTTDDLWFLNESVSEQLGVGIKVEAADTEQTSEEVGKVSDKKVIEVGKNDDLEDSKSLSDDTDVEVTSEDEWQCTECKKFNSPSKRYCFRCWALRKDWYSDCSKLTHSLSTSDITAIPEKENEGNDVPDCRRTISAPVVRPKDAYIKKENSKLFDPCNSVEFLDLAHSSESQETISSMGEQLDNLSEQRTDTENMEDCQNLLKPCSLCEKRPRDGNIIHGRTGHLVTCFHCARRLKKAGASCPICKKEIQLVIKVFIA
Target sequence (Q00987 whole entry, looked up): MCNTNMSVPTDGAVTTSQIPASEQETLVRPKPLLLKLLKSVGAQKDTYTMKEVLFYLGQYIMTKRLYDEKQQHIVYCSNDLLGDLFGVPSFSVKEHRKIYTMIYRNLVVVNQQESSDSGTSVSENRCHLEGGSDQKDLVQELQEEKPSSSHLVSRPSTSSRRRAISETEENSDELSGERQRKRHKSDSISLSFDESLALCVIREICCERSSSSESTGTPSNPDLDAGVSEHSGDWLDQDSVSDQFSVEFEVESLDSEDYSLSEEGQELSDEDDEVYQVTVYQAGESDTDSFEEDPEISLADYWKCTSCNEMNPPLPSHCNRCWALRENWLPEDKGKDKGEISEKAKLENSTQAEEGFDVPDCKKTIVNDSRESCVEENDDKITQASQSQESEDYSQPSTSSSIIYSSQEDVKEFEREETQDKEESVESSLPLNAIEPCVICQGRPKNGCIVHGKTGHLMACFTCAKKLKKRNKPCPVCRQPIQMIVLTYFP
Calb FLC: C. albicans growth inhibition with fluconazole, primary screen, CaCi-2 strain, Alamar Blue fluorescence | C. albicans CaCi-2 (fluconazole-resistant clinical isolate) + fluconazole, 48 h | growth inhibition, % (concentration not given with the values) | 0.57% of 300,000 active;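 active means growth inhibition above about 58% in most replicates, limit read from the data, passing the limit was not always enough; inconclusive means exactly half the replicates above a set limit; inactive means most replicates below a set limit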;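 further: all wells also contain fluconazole at 8 µg/ml as a sub-toxic cotreatment; 0% = median of DMSO wells and 100% = median of geldanamycin control wells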
T cruzi repl: inhibitors of intracellular T. cruzi growth, primary screen, luminescence, NIH3T3 host cells; T. cruzi beta-gal in NIH3T3, 90 h; inhibition, % (concentration not given with the values); 1.4% of 300,000 active; AID 1885, 2009;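 active means mean inhibition across valid replicates above about 55%, limit read from the data; inconclusive means mean below that limit but half or more replicates reach it; inactive means mean below it, under half of replicates reach it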;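 further: signal also drops with host cell toxicity which is not excluded here; 0% = plate median of DMSO wells and 100% = zero luminescence signal; higher percent means less beta-gal luminescence so fewer parasites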
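compound dosing = single 50 nL compound addition per well in DMSO | material = NIH/3T3 host cells with β-galactosidase reporter T. cruzi | input = 5,000 host fibroblasts per well | timing = ≥90 h infection period, 3 h prior cell attachment | read-out basis = percent inhibition of parasite-derived β-gal signal | detection = GalScreen β-gal luminescence, detergent lysis, 60 min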
An asterisk follows results filed as active; ? = inconclusive; / = not tested or not shown. Only some compounds are listed: those with a hit (about 5.7% of all), similar ones and a draw of the others.

SMILES	SKKanGAS inh	CSC inhib	Beta cell apopt	Mdm2-MdmX inh	Calb FLC	T cruzi repl
CCSc1n[nH]c2nc3c(c(=O)n12)C1(CCCC1)Cc1ccccc1-3	65*	4	-4	12	-5	-15
CC(=O)Oc1ccc(C(=O)N2c3ccccc3NC(=O)C2C)cc1 (configuration not stated)	-2	3	-2	10	6	0
Fc1ccc(C(CCCn2nnc(-c3cccnc3)n2)c2ccc(F)cc2)cc1	19	52	15	-3	24	62*
Clc1cccc(CN2CCc3c([nH]c4ccccc34)C2)c1	-2	29	10	34	0	59*
Cc1nc2ccc(NC(=O)c3ccc([N+](=O)[O-])cc3[N+](=O)[O-])cc2s1	5	6	9	-5	-1	79*
COc1cccc2nc3cc(C)c(C)cc3nc12	54*	51	55	-82	2	-12
O=C(c1ccc2c(Cl)c3c(nc2c1)CCCC3)N1CCN(c2ccc(F)cc2)CC1	32	/	-4	42	2	-27
CCN(CC)S(=O)(=O)c1ccc(N2CCN(C)CC2)c(NC(=O)Nc2ccc(C)cc2)c1	-3	28	5	10	3	33
COc1ccc(Br)cc1/C=N/NC(=O)c1cccnc1	-4	3	-12	31	-2	-18
COc1nc(Cl)cn(-c2ccc(C)cc2)c1=O	-4	-2	-3	-15	-1	-7
CC(=O)c1ccc(N2CCN(C(=O)C3CCN(S(=O)(=O)c4ccc5c(c4)CC(C)N5C(C)=O)CC3)CC2)cc1 (configuration not stated)	5	-1	6	19	-1	17
Cc1ccnc(NC(=O)c2ccc([N+](=O)[O-])s2)c1	5	3	82*	-10	20	55*
FC(F)(F)COc1ccc(-c2nnc(SCc3ccccc3)o2)cn1	-1	6	-20	-4	5	-13
CCOc1cc(CNCCCN2CCOCC2)cc(Cl)c1OCC(=O)NC(C)(C)C	0	-5	0	-21	-10	51
COc1ccc(-n2nc([N+](=O)[O-])c(=NCCc3ccc(Cl)cc3)n2O)cc1	0	11	6	-11	23	67*
CC(OC(=O)C1=COCCO1)C(=O)Nc1ncc(Cl)cc1Cl (configuration not stated)	/	/	/	-7	/	/
COc1cccc(Nc2c3c(nc4c(-c5ccccc5)c(C)nn24)CCC3)c1	78*	8	40	27	50	47
Cc1ccc(O)c(CNc2cccc3cccnc23)c1	8	20	102*	11	1	3
Cc1cccc(C)c1OCC(=O)NNC(=S)NC(=O)C1CC1	95*	12	32	26	76*	19
COc1ccc(O)c(/C=N/NC(=O)c2cc(=O)[nH]c3ccccc23)c1	3	59	32	-1	-17	1
Cc1cccc(Nc2nc(N)nc(CN3CCN(c4ccccc4)CC3)n2)c1	?	13	-3	-3	52	-4
O=[N+]([O-])c1cc(/C=N/Nc2nc3ccccc3[nH]2)c(O)cc1O	97*	64	94*	/	88*	29
O=C(NNc1ccccc1)Nc1ccccc1F	3	25	-8	12	6	1
O=C(COC(=O)Cc1ccsc1)Nc1ccc(F)cc1Cl	/	/	/	3	/	/
O=C(NCCC1=CCCCC1)c1cc(COc2c(F)cccc2F)on1	2	6	3	19	16	13
SMILES	SKKanGAS inh	CSC inhib	Beta cell apopt	Mdm2-MdmX inh	Calb FLC	T cruzi repl
O=c1c(-c2ccc(O)cc2)coc2cc(O)cc(O)c12	0	-6	/	-71	4	-14
O=C(Nc1cccc(Cl)c1)Nc1sccc1-c1nc2ccccc2s1	27	76*	8	-34	-6	13
FC(F)(F)c1cc(CCN2C(=S)NC[C@@H]2CC2CCCCC2)cc(C(F)(F)F)c1	68*	97*	7	15	-4	29
Fc1ccc(CN2CCCN(Cc3nc(-c4ccc5c(c4)OCO5)no3)CC2)cc1	11	/	2	-12	-40	67*
Cn1c(N)c(C(=O)COC(=O)[C@H](Cc2ccccc2)N2C(=O)c3ccccc3C2=O)c(=O)n(C)c1=O	10	2	-4	-38	-4	5
CC(Sc1ncnc2c1cnn2-c1ccccc1)C(=O)NCC1CCCO1 (configuration not stated)	1	/	-7	23	3	-1
Cc1ccc(-c2nn(-c3ccccc3)cc2/C=N/n2c(-c3ccncc3)n[nH]c2=S)cc1	20	25	0	1	-1	-3
CC(C)NCC(O)COCCOc1ccc(Br)cc1 (configuration not stated)	-9	7	/	10	1	63*
CCN(c1ccc(OC)cc1)S(=O)(=O)c1nnc(NC(=O)COc2ccccc2)s1	22	15	-1	-25	-9	15
CN1C(=O)/C(=C/c2ccccc2F)Sc2ccc(C(=O)N3CCCC3)cc21	71*	-14	4	39	18	-16
O=C(Nc1cccnc1Cl)c1cc2c(s1)-c1ccccc1OC2	-10	7	4	-3	6	-12
Nc1nc2n(n1)C(c1cccs1)CC(c1ccc(Br)cc1)N2 (configuration not stated)	7	0	-16	33	0	74*
O=C(Nc1nc(-c2cccnc2)cs1)c1cccc([N+](=O)[O-])c1	7	3	5	-3	2	7
COc1ccc(/C=N/NC(=O)c2cc3cc(OC)c(OC)cc3[nH]2)cc1	12	11	25	-5	5	-10
N#CC1=C(N)Oc2cc(N)ccc2C1c1cccc(Br)c1 (configuration not stated)	5	82*	3	42	-4	4
COc1ccccc1/C=C/C(=O)NCC(=O)N/N=C/c1cc(Br)ccc1OC	36	21	3	33	-5	28
Cc1ccc2c(c1)nnn2C1CCN(S(=O)(=O)c2ccc(C(=O)N3C(C)CCCC3C)cc2)CC1 (configuration not stated)	2	41	106*	26	12	41
O=C(Nc1ccccc1N1CCOCC1)c1ccc([N+](=O)[O-])s1	/	3	37	31	/	/
CCN(CC)c1ccc(/C=N/NC(=O)OC)c(O)c1	-2	-9	-10	-17	1	/
OCCN1CCN(CCCc2c3c(cc4c2CCC4)CCC3)CC1	-1	95*	-7	11	-3	18
